CYP2C19 activ: human CYP2C19 activators, primary screen, biochemical, luminescence; 96,000 tested, under 10 active; activation factor at 5 µM; recombinant CYP2C19, luciferin-H EGE luminescence; hits give high values; 0 = fully inhibited enzyme, 1 = untreated enzyme;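 active = activation factor of at least 2 at 5 µM in the primary screen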;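 also: 0 = wells with 2.5 mM tranylcypromine and 1 = vehicle-only wells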
CYP2C9 act: human CYP2C9 activators, primary screen, biochemical, luminescence | Cytochrome P450 2C9 (Homo sapiens), P11712 | AID 1024, 2008 | actives 1.4% (n = 96,000) | recombinant CYP2C9, luciferin-H conversion; hits give high values; factor 1 = untreated enzyme, 0 = blocked | activation factor at 5 µM;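 active = activation factor of 2 or more for CYP2C9 at a 5 µM dose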;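 also: 0 = sulfaphenazole-blocked wells and 1 = vehicle-only wells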
Target sequence (P11712 whole entry, looked up): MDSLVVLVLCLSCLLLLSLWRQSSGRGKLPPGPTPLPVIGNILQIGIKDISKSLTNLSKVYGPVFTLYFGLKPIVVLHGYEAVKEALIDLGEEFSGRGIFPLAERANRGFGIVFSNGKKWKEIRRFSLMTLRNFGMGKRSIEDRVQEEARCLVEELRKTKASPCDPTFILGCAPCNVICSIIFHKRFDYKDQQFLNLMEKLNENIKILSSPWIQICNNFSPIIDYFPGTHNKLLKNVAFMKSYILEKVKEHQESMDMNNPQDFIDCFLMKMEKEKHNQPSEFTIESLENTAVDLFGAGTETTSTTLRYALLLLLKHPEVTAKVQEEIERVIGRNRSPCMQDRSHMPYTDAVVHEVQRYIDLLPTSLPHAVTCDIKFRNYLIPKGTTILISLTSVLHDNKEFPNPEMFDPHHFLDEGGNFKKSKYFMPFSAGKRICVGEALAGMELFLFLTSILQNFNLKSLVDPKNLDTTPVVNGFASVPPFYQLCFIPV
CYP2C9 inh: blockers of cytochrome P450 2C9 activity – biochemical, luminescence, ADME assay, primary screen; CYP2C9 Supersomes, luciferin-H conversion; inhibition, % at 5 µM; actives 20% (n = 96,000); AID 777, 2007;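 active = blocking of liver enzyme CYP2C9 beyond about 50% at 5 µM, limit read from the data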
Ecoli WT expand: growth inhibitors of wild-type E. coli, primary screen, strain BW25113, expanded library, OD600. actives 0.15% (n = 98,000). growth inhibition, % at 100 µM. OD600 absorbance;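 active = growth inhibition above about 50% at one test dose, limit read from the data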;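 also: growth measured after 20 h incubation at 37 °C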
tolC growth inh: growth inhibitors of E. coli tolC mutant, primary screen, strain BW25113 ΔtolC::kan, 384-well. OD615. growth inhibition, % at 10 µM (by protocol). actives 2.2% (n = 65,000);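 active = growth inhibition at or above a cutoff equal to the mean over every tested compound plus 3 SD, cut at about 60% in these data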;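 also: growth measured after 20 h incubation at 37 °C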
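test system = E. coli BW25113 ΔtolC::kan bacteria | medium = LB with kanamycin 50 µg/mL | signal = OD at 615 nm | schedule = 37 °C, 20 h exposure | evaluation = % inhibition of E. coli growth | compound dosing = one dose of 10 µM final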
CYP2C19 inh: blockers of cytochrome P450 2C19 activity – biochemical, luminescence, ADME assay, primary screen; P33261; actives 21% (n = 96,000); inhibition, % at 5 µM; CYP2C19 Supersomes, luciferin-H EGE luminescence, 30 min; AID 778, 2007;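 active = CYP2C19 inhibition above a set limit at 5 µM in the primary screen, cut at about 50% in these data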;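 also: plate controls were negative control wells for no effect and 2.5 mM tranylcypromine positive control for full effect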
* hit, by the source's call; nt = no result shown. The list is not random: actives were taken first. Their share in the collection is about 29%.

SMILES | CYP2C19 activ | CYP2C9 act | CYP2C9 inh | Ecoli WT expand | tolC growth inh | CYP2C19 inh
COc1ccc(-c2c(C(=O)O)nc3ccccc3c2C(=O)O)cc1 | 1 | 1 | 1 | -5 | nt | 4
C[C@H]1C[C@@H]2[C@H]([C@@H](O)C[C@@]3(C)[C@H]2CC[C@]3(O)C(=O)CO)[C@@]2(C)C=CC(=O)C=C12 | nt | nt | nt | nt | 3 | nt
O=C(C1CCCN(S(=O)(=O)Cc2ccccc2)C1)N1CCc2ccccc21 (stereo unspecified) | 0.8 | 0.9 | 8 | -7 | 4 | 24
O=C(Nc1cccc(NS(=O)(=O)c2ccc(S(=O)(=O)NC3CC3)cc2)c1)c1ccccn1 | 0 | 0 | 97* | -7 | 11 | 99*
CCOc1cc(C2c3c(n[nH]c3C)C(=O)N2c2ccc(Br)cc2)ccc1O (stereo unspecified) | 0.2 | 0.3 | 71* | 0 | 12 | 81*
O=C(CN(C(=O)CCC(=O)Nc1ccccn1)c1ccc2c(c1)OCO2)NCc1ccco1 | 0.5 | 0.7 | 31 | -1 | -4 | 49
CCn1cnc2sc(C(=O)N3CCN(c4ccc(OC)cc4)CC3)c(C)c2c1=O | 0.8 | 0.4 | 57* | 6 | -1 | 24
Cc1ccc(S(=O)(=O)Nc2ccc3nc(N)sc3c2)cc1 | 0 | 0.1 | 95* | 12 | 24 | 99*
CCCSc1n[nH]c(NC(C)=O)n1 | 1.1 | 1.1 | -9 | 8 | -6 | -11
CC(C)(C)NC(=O)CSc1nnc(Cc2ccc3c(c2)OCO3)n1C1CCCCC1 | 0.9 | 0.9 | 10 | -12 | 12 | 9
COc1cc(NC(=O)C2CCCN(S(=O)(=O)c3cccc4nsnc34)C2)cc(OC)c1 (stereo unspecified) | 0.7 | 0.4 | 63* | -3 | -6 | 29
CN(CC(=O)Nc1cccc2c1CCCC2)S(=O)(=O)c1ccccc1 | 0.7 | 2.3* | -128 | -2 | nt | 26
Cc1nn(C)cc1/C=N/NC(=O)c1ccc2c(c1)OCO2 | 1 | 0.9 | 7 | 1 | nt | 4
CCOC(=O)c1c(C)n(C)c2ccc(OCC(O)CN(CC)CC)cc12 (stereo unspecified) | 1.1 | 1 | 0 | -5 | -5 | -9
COc1cc2c3nnc(-c4ccc(F)cc4)c-3cn(Cc3ccccc3)c2cc1OC | 1 | 0.7 | 29 | 1 | nt | 3
Cc1ccc(C(=O)NCCCn2ccnc2)cn1 | 0.6 | 0.9 | 10 | 2 | nt | 35
Cn1c2ccccc2c2c(C(=O)NCCCN3CCCC3=O)cn(C3CCCCC3)c(=O)c21 | 0.7 | 0.5 | 55* | -6 | -13 | 33
COc1ccc(N2CCN(C(=O)CN(c3ccccc3)S(=O)(=O)c3ccc(OC)cc3)CC2)cc1 | 1.2 | 0.9 | 12 | 0 | nt | -19
COc1ccc(-n2ncc3c(NCCCn4ccnc4)ncnc32)cc1 | nt | nt | nt | 4 | 0 | nt
COc1ccc(C(=O)N2CCN(c3ccccn3)CC2)cc1 | 0.3 | 0.8 | 20 | 3 | nt | 67*
Cc1ccc(C2C(C#N)=C(N)N(c3ncn[nH]3)C3=C2C(=O)CC(C)(C)C3)cc1 (stereo unspecified) | 0.7 | 0.4 | 65* | -8 | nt | 28
CCC(=O)Nc1ccc2c(c1)C(=O)c1ccccc1C2=O | 0.9 | 0.4 | 58* | -3 | nt | 6
O=C(c1ccco1)N1CCN(c2c(-c3ccccc3)c3cc(Cl)ccc3[nH]c2=O)CC1 | 1.1 | 0.9 | 6 | -7 | 70* | -13
CC(=O)Nc1ccc(SC(C)C(=O)NC(N)=O)cc1 (stereo unspecified) | 1.2 | 0.8 | 18 | -5 | nt | -16
Oc1ccccc1-c1cc(-c2cccc(F)c2)n[nH]1 | 0.7 | 0.6 | 39 | 24 | 100* | 25
SMILES | CYP2C19 activ | CYP2C9 act | CYP2C9 inh | Ecoli WT expand | tolC growth inh | CYP2C19 inh
C=C(C)COc1ccc(-c2[nH]ncc2Oc2cccc(OC)c2)c(O)c1 | 0.1 | 0 | 100* | 13 | 100* | 93*
O=C(CSCCO)Nc1ccccc1 | 1.1 | 1.1 | -7 | 9 | nt | -11
O=C(NC1CCCCC1)C1CCN(S(=O)(=O)c2cccc3cccnc23)CC1 | 0.4 | 3.4* | -242 | -1 | -4 | 55*
Cc1nnsc1C(=O)NC(C)C12CC3CC(CC(C3)C1)C2 (stereo unspecified) | 0.5 | 0.8 | 24 | 5 | nt | 52*
CCC(CCC(=O)Nc1ccn(-c2ccccc2)n1)C(=O)O (stereo unspecified) | 1.2 | 1.2 | -21 | -26 | -60 | -22
CCOc1ccc(C2CC(c3ccc(F)cc3)n3ncnc3N2)cc1 (stereo unspecified) | nt | nt | nt | nt | 12 | nt
O=C(COC(=O)CSc1nnc(-c2ccc(Cl)cc2)o1)NCc1ccc2c(c1)OCO2 | 1 | 1.2 | -21 | 3 | -14 | -4
CCOC(=O)N/N=C\c1ccc([N+](=O)[O-])o1 | 1 | 1 | 2 | 100* | nt | -3
Cc1cc(C(=O)CN2C(=O)NC3(CCCc4ccccc43)C2=O)c(C)n1C (stereo unspecified) | 0.7 | 0.3 | 72* | 1 | nt | 32
CCOc1cc(C2C(C#N)=C(N)OC3CCCC(=O)C32)ccc1OCCN1CCOCC1 (stereo unspecified) | 1.1 | 1.1 | -10 | 1 | -20 | -7
CC1=C(C(=O)OC2CCCC2)C(c2ccc(C)o2)C2=C(CC(c3cccs3)CC2=O)N1 (stereo unspecified) | 0.9 | 0.3 | 72* | -5 | 65* | 14
CCOc1ccc(NC(=O)NCCCn2c(C)nc3cc(C)c(C)cc32)cc1 | 0.6 | 0.2 | 81* | 10 | nt | 35
CC1(C)CC(=O)C2=C(C1)Nc1[nH]c(=S)[nH]c(=O)c1C2c1ccccc1 (stereo unspecified) | 1 | 0.7 | 35 | -3 | -9 | 2
COc1ccc(CCNC(=O)c2ccc(N3CCCC3=O)cc2)cc1 | 0.9 | 0.8 | 17 | 3 | nt | 7
COc1ccc(CC(=O)Nc2nncs2)cc1OC | 1.1 | 1.1 | -14 | 2 | -8 | -9
COc1ccc(OCCCC(=O)NCC(C)C)cc1 | 0.6 | 0.8 | 19 | 3 | nt | 42
O=C(CN1CCCCC1)Nc1cc(Cl)ccc1Cl | 0.4 | 2.2* | -118 | 4 | -10 | 63*
Cc1ccccc1OCC(=O)Nn1c(COc2ccccc2)nc2ccccc2c1=O | 0.7 | 0 | 100* | -7 | nt | 34
COc1ccc(CCNC(=O)c2cccnc2)cc1 | 0.7 | 0.7 | 29 | -1 | nt | 35
Clc1ccccc1-c1nnn(Cc2ccc(-c3nn[nH]n3)cc2)n1 | 0.3 | 0.1 | 86* | 1 | 20 | 68*
